Assay results as given in ChEMBL document CHEMBL1123659, “2-Phenylindoles. Effect of N-benzylation on estrogen receptor affinity, estrogenic properties, and mammary tumor inhibiting activity” (J Med Chem, 1987).
Where “and” joins values, the source holds several entries; their conditions need not be identical. Identical values can stand only once. Blank lines part the entries; values can stand above or below the compound they belong to.

Experiments:
[1] = target: Estrogen receptor (Bos taurus) (UniProt Q9XSB5+P49884); test: Relative binding affinity for the calf uterine estrogen receptor by 17-beta-[3H]-estradiol displacement.; type: protein assay
Procedure, shortened: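 Calf uterine cytosol (105000g supernatant, 3 mg/mL protein final) in Tris-EDTA-NaN3 buffer, pH 7.5. Incubated with 5 nM 17β-[3H]estradiol and 10^-9–10^-5 M competitor for 18 h at 4 °C. Dextran-coated charcoal added for 90 min, then supernatant radioactivity counted. Nonspecific binding taken with 5 µM estradiol. RBA = molar ratio of estradiol to competitor at 50% displacement ×100.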

[2] = target: T1, Estrogen receptor (Mus musculus) (UniProt O08537+P19785); test: (§1) Estrogenic activity as Uterus dry weight (mg)/body weight (g) *100 in mice with 0.4 ug estrone; type: functional, tissue-based
T1 sequence (O08537 whole entry, looked up): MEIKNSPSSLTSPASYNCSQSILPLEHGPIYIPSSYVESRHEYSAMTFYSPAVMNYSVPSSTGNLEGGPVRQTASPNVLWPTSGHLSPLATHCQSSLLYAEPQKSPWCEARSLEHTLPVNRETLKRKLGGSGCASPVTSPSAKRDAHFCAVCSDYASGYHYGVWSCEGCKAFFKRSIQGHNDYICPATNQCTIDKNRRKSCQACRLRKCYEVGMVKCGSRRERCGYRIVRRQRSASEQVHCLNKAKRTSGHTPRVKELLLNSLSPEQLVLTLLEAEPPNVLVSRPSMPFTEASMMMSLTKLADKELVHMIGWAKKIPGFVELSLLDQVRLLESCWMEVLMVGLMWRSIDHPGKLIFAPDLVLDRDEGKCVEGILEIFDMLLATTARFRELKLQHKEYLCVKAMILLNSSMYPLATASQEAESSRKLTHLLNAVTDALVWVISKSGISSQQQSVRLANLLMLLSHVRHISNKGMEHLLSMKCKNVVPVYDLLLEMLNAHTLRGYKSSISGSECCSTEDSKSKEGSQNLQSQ
T1 sequence (P19785 whole entry, looked up): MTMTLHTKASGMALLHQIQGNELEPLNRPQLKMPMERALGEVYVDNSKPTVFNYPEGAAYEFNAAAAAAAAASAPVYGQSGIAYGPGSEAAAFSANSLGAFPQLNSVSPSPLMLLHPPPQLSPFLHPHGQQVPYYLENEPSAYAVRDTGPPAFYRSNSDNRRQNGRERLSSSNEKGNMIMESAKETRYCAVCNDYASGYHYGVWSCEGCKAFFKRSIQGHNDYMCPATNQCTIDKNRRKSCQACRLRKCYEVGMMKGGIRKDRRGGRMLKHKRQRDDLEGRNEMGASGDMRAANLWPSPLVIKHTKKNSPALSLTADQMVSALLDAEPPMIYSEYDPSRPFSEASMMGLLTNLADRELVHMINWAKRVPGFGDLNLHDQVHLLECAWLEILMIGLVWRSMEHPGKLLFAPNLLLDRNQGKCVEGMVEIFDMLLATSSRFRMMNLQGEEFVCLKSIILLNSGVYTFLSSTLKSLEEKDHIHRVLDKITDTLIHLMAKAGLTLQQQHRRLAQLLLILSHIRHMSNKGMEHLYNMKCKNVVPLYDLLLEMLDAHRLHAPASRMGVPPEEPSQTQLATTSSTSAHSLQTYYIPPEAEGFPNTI
Procedure, shortened: (§2)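 Immature mice given 0.4 µg estrone per animal sc on three consecutive days. Control animals got vehicle. Killed 24 h after the last injection. Uteri fixed in Bouin, dried at 100 °C for 24 h and weighed. Result expressed as uterine dry weight (mg)/body weight (g) ×100, mean of 10 animals ± SD.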

[3] = target: T1, Estrogen receptor (Mus musculus); test: as §1; type: functional, tissue-based; procedure, shortened: as §2; remark: listed apart in the source
[4] = target: T1, Estrogen receptor (Mus musculus); test: Anti-estrogenic activity as Uterus dry weight (mg)/body weight (g) *100 in mice at 125 ug; type: functional, tissue-based
Procedure, shortened: (§3)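 Immature mice, sc injection on three consecutive days of test compound together with a standard 0.4 µg estrone per animal and day. Dose per animal. Control animals got vehicle. Killed 24 h after the last injection. Uteri Bouin-fixed, cleaned, washed in alcoholic LiCl, dried at 100 °C for 24 h and weighed. Read-out is uterine dry weight (mg)/body weight (g) ×100, mean of 10 animals ± SD.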

[5] = target: T1, Estrogen receptor (Mus musculus); test: Anti-estrogenic activity as Uterus dry weight (mg)/body weight (g) *100 in mice at 25 ug; type: functional, tissue-based; procedure, shortened: as §3
[6] = target: T1, Estrogen receptor (Mus musculus); test: Anti-estrogenic activity as Uterus dry weight (mg)/body weight (g) *100 in mice at 250 ug; type: functional, tissue-based; procedure, shortened: as §3
[7] = target: T1, Estrogen receptor (Mus musculus); test: Anti-estrogenic activity as Uterus dry weight (mg)/body weight (g) *100 in mice at 625 ug; type: functional, tissue-based; procedure, shortened: as §3
[8] = target: T1, Estrogen receptor (Mus musculus); test: Anti-estrogenic activity as Uterus dry weight (mg)/body weight (g) *100 in mice at 75 ug; type: functional, tissue-based; procedure, shortened: as §3
[9] = target: T1, Estrogen receptor (Mus musculus); test: Estrogenic activity as Uterus dry weight (mg)/body weight (g) *100 in mice at 5 ug
[10] = target: T1, Estrogen receptor (Mus musculus); test: Estrogenic activity as Uterus dry weight (mg)/body weight (g) *100 in mice at 25 ug
[11] = target: T1, Estrogen receptor (Mus musculus); test: Estrogenic activity as Uterus dry weight (mg)/body weight (g) *100 in mice at 625 ug
MCF7 [12] = test: Effect on [3H]-thymidine incorporation into estrogen receptor positive MCF-7 human breast carcinoma cells at 10e-7 M (ex 1); type: functional
Procedure, shortened: (§4)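 MCF-7 cells kept in MEM with 5% charcoal-stripped newborn calf serum for two weeks. About 2×10^4 cells per well plated, then one day later exposed to compound in 0.1% ethanol. Ethanol-only controls. Medium changed on day 4. Three days later cells labelled with 1 µCi [3H]thymidine per well for 2 h. TCA-insoluble radioactivity per dish counted, mean of six dishes ± SD, expressed as % T/C.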

MCF7 [13] = test: Effect on [3H]-thymidine incorporation into estrogen receptor positive MCF-7 human breast carcinoma cells at 10e-6 M (exp 1); type: functional; procedure, shortened: as §4
MCF7 [14] = test: Effect on [3H]thymidine incorporation into estrogen receptor positive MCF-7 human breast carcinoma cells at 10e-6 M (ex 2); type: functional; procedure, shortened: as §4
MCF7 [15] = test: Effect on [3H]thymidine incorporation into estrogen receptor positive MCF-7 human breast carcinoma cells at 10e-7 M (experiment 2); type: functional; procedure, shortened: as §4
[16] = target: T1, Estrogen receptor (Mus musculus); test: as §1; type: functional, tissue-based; procedure, shortened: as §2; remark: listed apart in the source
[17] = target: T1, Estrogen receptor (Mus musculus); test: Anti-estrogenic activity as Uterus dry weight (mg)/body weight (g) *100 in mice at 1 ug; type: functional, tissue-based; procedure, shortened: as §3
[18] = target: T1, Estrogen receptor (Mus musculus); test: Anti-estrogenic activity as Uterus dry weight (mg)/body weight (g) *100 in mice at 5 ug; type: functional, tissue-based; procedure, shortened: as §3
[19] = target: T1, Estrogen receptor (Mus musculus); test: Percent inhibition of estrone-stimulated uterine growth in mice; type: functional; parameters: concentration or dose not given beside the values; conditions: concentration not given here
Procedure, shortened: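 Mouse antiuterotrophic test. Immature mice injected sc on three consecutive days with 0.4 µg estrone plus increasing doses per animal of test compound. Dry uterine weight/body weight ×100 determined 24 h after the last injection, 10 animals per group. Inhibition (%) = 100 − [(E_S,T − E_V)/(E_S − E_V)] ×100, where E_S is estrone alone and E_V is vehicle. Significance by Mann-Whitney U-test.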

[20] = in the assay text read “Estrogenic activity” for “Anti-estrogenic activity”

SMILES: Cc1c(-c2ccc(O)cc2)n(-c2ccccc2)c2ccc(O)cc12
- relative binding affinity (RBA) [1]: 9

SMILES: CC(=O)Oc1ccc(-c2c(C)c3cc(OC(C)=O)ccc3n2Cc2ccc(C#N)cc2)cc1
- Activity [2]: 43.7
- Activity [3]: 48.2
- Activity [4]: 30.5
- Activity [4, 20]: 20
- Activity [5]: 37.9
- Activity [6]: 30.4
- Activity [7]: 31.5
- Activity [8]: 34.1
- Activity [9]: 14
- Activity [10]: 15.1
- Activity [11]: 27.4

SMILES: CC/C(=C(\c1ccccc1)c1ccc(OCCN(C)C)cc1)c1ccccc1 [TAMOXIFEN]
- T/C (MCF7 [12]): 4.5 ×10^4 per dish
- T/C (MCF7 [13]): 2.2 ×10^4 per dish
- T/C (MCF7 [14]): 5.3 ×10^4 per dish
- T/C (MCF7 [15]): 6.7 ×10^4 per dish and 10.8 ×10^4 per dish

SMILES: Cc1c(-c2ccc(O)cc2)n(C(=O)c2ccccc2)c2ccc(O)cc12
- relative binding affinity (RBA) [1]: 2.4

SMILES: Cc1c(-c2ccc(O)cc2)n(-c2ccccc2)c2cc(O)ccc12
- relative binding affinity (RBA) [1]: 7.5

SMILES: Cc1c(-c2ccc(O)cc2)n(Cc2ccc(Cl)cc2)c2ccc(O)cc12
- relative binding affinity (RBA) [1]: 8

SMILES: Cc1ccc(Cn2c(-c3ccc(O)cc3)c(C)c3cc(O)ccc32)cc1
- relative binding affinity (RBA) [1]: 11

SMILES: CC(=O)Oc1ccc(-c2c(C)c3cc(OC(C)=O)ccc3n2Cc2ccccc2)cc1
- Activity [16]: 48.2
- Activity [3]: 47.4
- Activity [17]: 49.9
- Activity [4]: 34.7
- Activity [4, 20]: 30.7
- Activity [5]: 42.8
- Activity [18]: 48.7
- inhibition [19]: 17% and < 42%
- Activity [9]: 13.3
- Activity [10]: 22.6
- Activity [11]: 38.1

Other lines, results leading:

- relative binding affinity (RBA) [1]: 2.6
SMILES: Cc1c(-c2ccccc2)n(Cc2ccccc2)c2ccc(O)cc12

- relative binding affinity (RBA) [1]: 0.55
SMILES: Cc1c(-c2ccc(O)cc2)n(Cc2ccccc2)c2ccccc12

- relative binding affinity (RBA) [1]: 3
SMILES: Cc1c(-c2cccc(O)c2)n(Cc2ccccc2)c2ccc(O)cc12

- relative binding affinity (RBA) [1]: 6.6
SMILES: Cc1cccc(Cn2c(-c3ccc(O)cc3)c(C)c3cc(O)ccc32)c1
